# Assay outcomes: PubChem, several laboratories
# PLAP act: human PLAP activation; AID 696; activation fold at 20 µM; P05187; purified PLAP enzyme, luminescent substrate read-out; active compounds read high; 1.2% of 96,000 active; in the data active = activation fold above about 2
# Target sequence (P05187 whole entry, looked up): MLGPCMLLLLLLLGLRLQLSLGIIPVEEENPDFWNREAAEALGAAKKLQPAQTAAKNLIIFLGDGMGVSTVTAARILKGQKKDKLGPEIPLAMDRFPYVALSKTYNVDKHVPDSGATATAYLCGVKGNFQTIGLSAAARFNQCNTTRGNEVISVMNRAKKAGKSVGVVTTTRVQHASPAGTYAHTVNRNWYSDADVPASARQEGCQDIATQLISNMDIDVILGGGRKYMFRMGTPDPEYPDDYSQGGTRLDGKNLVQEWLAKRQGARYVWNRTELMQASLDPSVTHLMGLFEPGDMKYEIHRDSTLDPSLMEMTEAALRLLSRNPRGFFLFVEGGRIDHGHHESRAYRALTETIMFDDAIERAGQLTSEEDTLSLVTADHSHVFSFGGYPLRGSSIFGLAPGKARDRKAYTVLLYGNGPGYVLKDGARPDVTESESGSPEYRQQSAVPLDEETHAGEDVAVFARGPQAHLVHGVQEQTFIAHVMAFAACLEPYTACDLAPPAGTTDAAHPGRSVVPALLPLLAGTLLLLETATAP
# PostGolgi ctrl: inhibits growth of the yeast control strain; 5% of 98,000 active; inhibition, % at 10 µM; efflux-deficient yeast background strain, growth absorbance A615, 16 h
# PostGolgi yeast: growth inhibition of a yeast mutant, post-Golgi transport screen | post-Golgi transport phenotypic cell assay | inhibition, % at 10 µM | 0.9% of 98,000 active;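 also: yeast cells grown in 1536-well plates; yeast grown about 18 h at 30C before absorbance read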
# Ecoli tolC: blocks growth of E. coli BW25113 tolC mutant; OD615; growth inhibition, % at 10 µM (by protocol); 2.2% of 65,000 active; AID 573;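 active = growth inhibition at or above a cutoff equal to the mean over every tested compound plus 3 SD, cut at about 60% in these data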;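 also: growth measured after 20 h incubation at 37 °C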
#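 test system = E. coli BW25113 ΔtolC::kan bacteria | medium = LB with kanamycin 50 µg/mL | signal = OD at 615 nm | schedule = 37 °C, 20 h exposure | evaluation = % inhibition of E. coli growth | compound dosing = one dose of 10 µM final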
# E coli WT exp: growth inhibitors of E. coli BW25113 wild type. AID 710. growth inhibition, % at 100 µM. OD600 absorbance. 0.15% of 98,000 active;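 active = growth inhibition above about 50% at one test dose, limit read from the data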;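 also: growth measured after 20 h incubation at 37 °C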
# Starred values were filed as active, the others as inactive; x = not tested or not shown. Only some compounds are listed: those with a hit (about 7.2% of all), similar ones and a draw of the others. Rule as the data show it, unless noted: active = inhibition above about 30%; inactive = the rest.
SMILES,PLAP act,PostGolgi ctrl,PostGolgi yeast,Ecoli tolC,E coli WT exp
CCOc1ccc(N=C2NC(=O)S/C2=C\c2ccc(N(C)C)cc2)cc1,0.9,34.3*,-5.1,x,-25.0
O=C1C2CC=C(Cl)CC2C(=O)N1c1ncn[nH]1 (centres undefined),x,8.0,0.2,-16.2,2.0
CCOc1ccc(NS(=O)(=O)c2ccc(OCC)c3ncccc23)cc1,1.3,2.7,-3.1,x,-14.0
O=C(COC(=O)c1cc(S(=O)(=O)N2CCc3ccccc3C2)ccc1Cl)NCc1ccco1,1.1,11.2,-4.5,x,0.0
COc1cccc(CNc2cc(CSc3ccc(Cl)cc3)nc(C)n2)c1,2*,25.2,6.1,x,-6.0
CCOc1ccc(C(=O)NCCC(=O)NCCCC(=O)O)cc1,0.9,16.8,5.7,-9.3,-2.0
CCOC(=O)c1c(C)n(C)c2ccc(OC)c(NS(=O)(=O)c3ccc(Cl)s3)c12,1,33.8*,-7.4,19.4,-11.0
Cc1nn(-c2ccccc2)c2c1C1(C(=O)N(C(C)C)c3ccccc31)C(C#N)=C(N)O2 (centres undefined),1,12.9,5.7,-0.3,8.0
Cc1nc2ccccc2c2oc(C(=O)NCC3COc4ccccc4O3)cc12 (centres undefined),1.5,41.7*,4.7,39.3,-5.0
Cc1ccc(NC(=O)N/C=C/c2ccc(Cl)cc2)cc1,1.2,31.4*,-7.0,x,-6.0
COc1ccc(-c2nc(-c3cccc(C)c3)[nH]c(=O)c2C#N)cc1,1.2,-12.5,-9.4,x,-10.0
O=C(COc1cccc2ccccc12)N1CCN(c2ccccn2)CC1,1.5,15.2,7.8,34.9,1.0
O=C(c1ccc(COc2ccc3c(c2)CCC3)o1)N1CCN(c2ccccc2)CC1,x,x,x,67.3*,x
CC(=O)c1c(C(C)=O)c(C)n(-c2ccc(C)c(NC(=O)c3ccccc3Cl)c2)c1C,1.3,6.8,9.7,x,1.0
Cc1ccccc1NC(=O)C1CCCN(S(=O)(=O)c2cccc3cccnc23)C1 (centres undefined),0.9,30.8*,-6.0,7.3,0.0
Cc1ccc(C(=O)O/N=C/c2c(N3CCOCC3)n(C)c3ccccc23)cc1,1.5,32.4*,15.6,x,7.0
O=C(NC12CC3CC(CC(C3)C1)C2)N1CCC(O)(c2ccc3c(c2)OCO3)CC1,1,9.6,2.7,-10.9,2.0
CSCSC1=C(C#N)C(c2ccccc2Cl)C(C(C)=O)=C(C)N1 (centres undefined),0.7,18.4,3.9,63.4*,-11.0
Cc1ccccc1NC(=O)c1ccc(-n2cncn2)nc1,1,20.2,-5.3,x,0.0
CC1(C)CC(=O)C(C(=O)/C=C/NCCc2ccccc2)C(=O)C1,1.3,-0.7,-2.2,x,-3.0
Cc1nc(SCC(=O)NCc2ccco2)c2c(C)c(C)sc2n1,0.8,5.5,-6.1,26.4,-8.0
O=C(CSc1ncnc2c1oc1ccccc12)N1CCc2ccccc2C1,0.9,x,x,-6.6,x
COC(=O)c1cc(OC)c(OC)cc1NC(=S)N1CCN(c2ccccc2)CC1,1.4,14.6,-5.8,x,-17.0
O=C(NCc1ccccc1)c1sc(=S)n2c1[nH]c(=O)c1ccccc12,1,46.6*,3.7,x,4.0
O=C(Nc1nc(-c2ccccn2)cs1)C1COc2ccccc2O1 (centres undefined),x,38.9*,31.4*,100.0*,11.0
SMILES,PLAP act,PostGolgi ctrl,PostGolgi yeast,Ecoli tolC,E coli WT exp
CCCn1c(C)nc2c(c1=O)c1nc3ccccc3nc1n2-c1ccc2c(c1)OCCO2,x,x,x,4.2,x
Cc1ccc(C(=O)NC(=S)NCC2CCCO2)cc1 (centres undefined),0.9,-0.8,-5.2,x,-7.0
CC1CCN(C(=O)CCNC(=O)Cn2cnc3sc4c(c3c2=O)CCCC4)CC1,2.1*,5.0,-8.0,x,3.0
Cc1ccc(S(=O)(=O)N[C@H](C(=O)OCn2nnc3ccccc3c2=O)C(C)C)cc1,0.9,34.9*,2.9,x,-7.0
COc1cccc(-c2cc(C(=O)Nc3c(C)nn(Cc4ccccc4C)c3C)no2)c1,0.9,15.1,4.4,71.2*,-6.0
CC(=NC(C)C)C1=C(O)CCC1=O,1,x,x,-12.6,x
CCOC(=O)N1CCN(c2c(NCc3ccccn3)c(=O)c2=O)CC1,0.9,31.1*,-2.5,-12.8,2.0
O=C(N/N=C/c1ccco1)c1cc(-c2ccc3ccccc3c2)n[nH]1,2.7*,43.1*,13.2,x,-22.0
CCCN(CCC)S(=O)(=O)c1ccc(NS(=O)(=O)c2ccc(F)cc2)cc1,1.3,0.0,1.1,x,23.0
CCOC(=O)c1cccc(Nc2nc(-c3cccnc3)nc3ccccc23)c1,1.2,67.9*,4.1,x,-15.0
CC(NC(=O)C1CCCCC1)C(c1cccs1)N1CCN(C)CC1 (centres undefined),x,x,x,-13.9,x
CCn1c(=O)c(C(=O)Nn2c(C)nc3ccccc3c2=O)c(O)c2ccccc21,1.4,21.4,5.6,90.9*,3.0
CC1CCCCN1Cc1ccc(-c2nn[nH]n2)cc1 (centres undefined),1,45.2*,1.4,-10.7,-7.0
CN1CCN(CP(=O)(N2CCOCC2)N2CCOCC2)CC1,0.9,19.0,12.8,-8.6,-11.0
Cc1ccc(Sc2nc3c(c(=O)[nH]c(=O)n3C)n2CCc2ccccc2)cc1,1.4,35.2*,-15.3,x,1.0
COc1cccc(/C=N/n2c(SC)nnc2-c2ccccc2)c1O,1.4,29.4,-7.7,11.9,10.0
Cc1cccc(-c2nnc(SCC#N)n2-c2ccccc2)c1,1.1,2.3,8.6,13.4,6.0
O=C(Nc1ccccc1)/C(=C/c1ccccc1)c1ccccc1,x,40.3*,-6.4,x,-3.0
O=C(COc1cccc2ccccc12)N1CCN(c2ccccc2)CC1,1.8,12.8,-16.2,66.3*,-17.0
COc1ccc2nc(NC(=O)C(NS(=O)(=O)c3cccc4nsnc34)C(C)C)sc2c1 (centres undefined),2.1*,-1.6,5.1,x,-9.0
COC(=O)c1ccc2nc(C)c(C)nc2c1,0.9,2.6,10.2,x,1.0
CCCN1C(=O)/C(=C2\SC(N3CCCCC3)=NC2=O)c2ccccc21,1,39.5*,2.8,13.1,-8.0
c1csc(Cn2c(-c3cccs3)nc3ccccc32)c1,0.8,27.0,-5.2,7.2,-10.0
CC1=C(C(=O)OCC(C)C)C(c2cc3c(cc2Br)OCO3)NC(=O)N1C (centres undefined),1.5,37.7*,-1.6,66.4*,6.0
Cc1nc2sccn2c1-c1nc(C2CC2)c(C(=O)c2ccc3c(c2)NC(=O)CO3)s1,x,x,x,10.4,x
Cc1ccc2nc(C(F)(F)F)c(C#N)c(N)c2c1,1,35.7*,-4.6,-1.4,-2.0
CCN(CC)N=Nc1[nH]nc2nc(C)cc(C)c12,1.2,12.7,-1.6,x,63.0*
Cn1nc(-c2ccccc2F)c2cc(C(=O)Nc3ccc4c(c3)OCCO4)sc21,1.6,51.5*,20.0,x,-27.0
